Test results reported in PMC2585982 (Toxicology and applied pharmacology, 2008).

Experiments:
NQO = test: Liver cytosolic NQO activity; assay type: in vivo, mice; conditions: female SENCAR mice, 35, 70, 150 mg/kg p.o. 4 days, vs corn oil
PXR LBD and SRC-1 RID = PXR LBD and SRC-1 RID (Mus musculus, UniProt O54915); test: Mammalian two-hybrid assay, Gal-SRC-1 RID + VP-L-PXR in CV-1 cells; assay type: cell-based; conditions: isopimpinellin 50 μM; PCN 10 μM; Figure 7A
Summary of the method: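 Mammalian two-hybrid in CV-1 cells co-transfected with Gal-SRC-1 RID and/or VP-L-PXR, plus MH100-tk-luc reporter and CMX-β-gal. Cells were exposed to compound or solvent control in medium for 18–24 h. Interaction was taken as luciferase activity normalised to β-gal activity; mean ± SD.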

[1] = target: mCAR-LBD fused to the Gal4 DNA binding domain (Mus musculus, UniProt O35627); test: CAR transfection assay, Gal4-mCAR LBD fusion reporter in HepG2 cells; assay type: cell-based, murine; conditions: HepG2, 4 μM androstanol; 250 nM TC or 0.1–100 μM isopimpinellin, 24 h
GSTa1 mRNA = test: Northern blot of liver RNA, GSTa1 mRNA in CAR; assay type: in vivo, mice; conditions: isopimpinellin 150 mg/kg p.o. 24 h; TC 3 mg/kg i.p. 6 h
Cyp3a11 mRNA = test: Northern blot of liver RNA, Cyp3a11 mRNA in CAR; conditions: isopimpinellin 150 mg/kg p.o. 24 h, TC 3 mg/kg i.p. 6 h

mCAR-LBD fused to the Gal4 DNA binding domain, sequence (O35627 119-358 limits assumed): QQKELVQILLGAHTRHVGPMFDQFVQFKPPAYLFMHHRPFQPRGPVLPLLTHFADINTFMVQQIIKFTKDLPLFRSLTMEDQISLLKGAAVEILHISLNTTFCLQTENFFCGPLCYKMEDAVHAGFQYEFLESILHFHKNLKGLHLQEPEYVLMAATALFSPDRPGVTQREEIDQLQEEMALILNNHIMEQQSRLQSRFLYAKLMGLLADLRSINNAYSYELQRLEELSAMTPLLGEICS
PXR LBD and SRC-1 RID, sequence (O54915 143-430 limits assumed): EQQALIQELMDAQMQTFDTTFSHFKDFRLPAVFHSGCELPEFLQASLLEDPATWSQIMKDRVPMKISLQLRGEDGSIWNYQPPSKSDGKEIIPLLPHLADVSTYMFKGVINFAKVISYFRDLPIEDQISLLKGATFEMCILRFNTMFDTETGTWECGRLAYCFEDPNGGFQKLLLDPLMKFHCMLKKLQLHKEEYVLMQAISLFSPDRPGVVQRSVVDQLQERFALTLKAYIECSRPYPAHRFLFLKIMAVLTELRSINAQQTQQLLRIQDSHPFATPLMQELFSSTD
PXR LBD and SRC-1 RID, sequence (Q15788 570-780 partner limits assumed): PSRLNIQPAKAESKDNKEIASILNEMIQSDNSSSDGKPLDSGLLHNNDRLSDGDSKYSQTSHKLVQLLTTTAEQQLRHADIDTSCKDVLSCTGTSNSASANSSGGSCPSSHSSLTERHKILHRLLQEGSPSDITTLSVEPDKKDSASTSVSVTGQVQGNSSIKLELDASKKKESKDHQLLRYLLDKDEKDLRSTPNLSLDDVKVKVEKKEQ

For `COc1c2ccoc2c(OC)c2oc(=O)ccc12` [isopimpinellin, 5,8-dimethoxypsoralen], the “Liver cytosolic NQO activity, dose-response study” value (NQO) was “increased at all doses”, the “Induced interaction of PXR LBD and SRC-1 RID compared to the control” value (PXR LBD and SRC-1 RID) was “over 4 fold” and the “Effect on the inhibitory effect of androstanol on Gal4 reporter expression (mCAR-LBD)” value [1] was “counteracted”. For the same molecule, the “Increase in hepatic GSTa1 mRNA, female CAR(−/−) mice” value (GSTa1 mRNA) was ~ 3 fold, the “Increase in hepatic GSTa1 mRNA, male CAR(−/−) mice” value (GSTa1 mRNA) was ~ 8 fold and the “Increase in hepatic GSTa1 mRNA, male and female CAR(+/+) mice” value (GSTa1 mRNA) was 10–11 fold. For the same molecule, the “Induction of hepatic Cyp3a11 mRNA, CAR(−/−) mice” value (Cyp3a11 mRNA) was “still observed” and the “Induction of hepatic Cyp3a11 mRNA, CAR(+/+) mice” value (Cyp3a11 mRNA; male and female) was ~ 4 fold.
